KCNK3 inh: human KCNK3 channel inhibition, primary screen. CHO-KCNK3 thallium flux, FluxOR fluorescence; active compounds read low. B-score at 10 µM. 340,000 tested, 0.84% active. AID 602410;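 active means B-score under library mean minus 4 SD, starting fluorescence ratio at most library mean plus 5 SD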;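 further: more negative B-score means stronger inhibition of thallium flux through KCNK3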
Target sequence (O14649 whole entry, looked up): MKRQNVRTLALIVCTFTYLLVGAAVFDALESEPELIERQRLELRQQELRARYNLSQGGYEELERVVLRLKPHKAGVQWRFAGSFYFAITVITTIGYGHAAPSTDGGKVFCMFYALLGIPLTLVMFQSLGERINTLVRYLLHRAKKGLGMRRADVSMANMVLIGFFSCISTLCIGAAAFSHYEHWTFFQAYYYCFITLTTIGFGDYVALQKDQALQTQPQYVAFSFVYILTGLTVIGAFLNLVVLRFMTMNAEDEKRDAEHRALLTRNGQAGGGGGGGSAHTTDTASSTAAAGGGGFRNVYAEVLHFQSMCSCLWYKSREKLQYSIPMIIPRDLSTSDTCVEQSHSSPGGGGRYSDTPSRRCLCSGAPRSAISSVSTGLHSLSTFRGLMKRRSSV
hERG rescue: shields human hERG channel from block by proarrhythmic agents; Q12809; CHO-hERG, FluxOR thallium flux, dofetilide IC70 present; activation (rescue from dofetilide block), less the hit threshold, % at 10 µM; 310,000 tested, 0.51% active; AID 1511;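 active means activation above the mean of controls blocked by dofetilide plus 5 SD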;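 further: thallium influx through hERG after potassium depolarization seen as dye fluorescence rise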
KCNQ1 act: human KCNQ1 channel potentiation or activation | CHO-K1 KCNQ1, thallium flux FluxOR fluorescence; active compounds read high | P51787 | AID 2648 | B-score at 10 µM | 310,000 tested, 0.35% active;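 active means fluorescence ratio B-score, a plate-corrected score, at least three library SD, with initial intensity B-score within 5 SD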
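Schedule – 37 °C overnight plating, 90-min dark dye load, 20-min compound pretreatment · System – stable KCNQ1 CHO-K1 line · Probe or stimulus – thallium- and potassium-containing depolarizing buffer · Measured by – kinetic FluxOR fluorescence, 10 s baseline plus 110 s post-stimulus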
KCC2 mod: KCC2 (human) Cl- transport modulation. Q9H2X9. KCC2 cells, thallium flux FluoZin-2 fluorescence. B-score of Tl+ flux slope (higher = more flux/activation; lower = inhibition) at 10 µM. 190,000 tested, 2.2% active;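 active means thallium flux slope and its plate-corrected score both differing from the plate sample mean at a set confidence after two filtering rounds, in either direction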;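 further: slope of fluorescence scaled to starting intensity during 10 to 20 s after thallium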
KCNK9 inh: inhibitors of human KCNK9 two-pore domain potassium channel; HEK293 KCNK9, FluxOR thallium flux fluorescence; active compounds read low; 310,000 tested, 1.2% active; Q9NPC2; AID 488922; B-score at 10 µM;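 active means ratio B-score over 3 SD below the library mean, with starting fluorescence within 5 SD of its mean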;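 further: negative B-score means less thallium flux so channel inhibition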
Target sequence (Q9NPC2 whole entry, looked up, the tested form may be a part): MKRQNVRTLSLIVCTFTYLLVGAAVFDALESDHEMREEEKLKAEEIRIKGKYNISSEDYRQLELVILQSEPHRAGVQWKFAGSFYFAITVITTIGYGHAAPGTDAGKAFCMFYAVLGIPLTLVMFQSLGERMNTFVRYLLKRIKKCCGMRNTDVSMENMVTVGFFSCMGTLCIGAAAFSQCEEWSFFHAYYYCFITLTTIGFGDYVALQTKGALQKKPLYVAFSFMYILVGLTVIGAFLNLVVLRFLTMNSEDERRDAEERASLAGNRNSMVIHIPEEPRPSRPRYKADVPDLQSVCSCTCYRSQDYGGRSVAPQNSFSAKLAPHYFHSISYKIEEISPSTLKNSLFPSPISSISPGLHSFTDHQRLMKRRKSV
KCNQ1 inh: inhibitors of human KCNQ1 potassium channel; P51787; CHO-K1 KCNQ1, FluxOR thallium flux fluorescence; active compounds read high; B-score at 10 µM; 310,000 tested, 1.3% active;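 active means compounds whose thallium flux B-score, printed positive for inhibition, exceeds three library SD while starting fluorescence stays within three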;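 further: channel opened by potassium depolarization with thallium stimulus after 20 min compound exposure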
KCC2 secondary: KCC2 (human) modulation, secondary assay. shares compounds with KCC2 mod. HEK293-KCC2, thallium flux, FluoZin2 fluorescence; active compounds read high. normalised thallium flux (F/F0 slope) at 10 µM. 3,700 tested, 15% active. AID 1713;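 active means thallium flux slope above the same plate's solvent-only control mean plus 3 SD; inconclusive means the two replicate wells disagree; inactive means no significant difference from solvent-only control wells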
KCC2 bumet counter: thallium flux persisting under bumetanide in KCC2 cells, counter-screen secondary assay | HEK293-KCC2 + bumetanide/ouabain, thallium flux FluoZin2; active compounds read high | shares compounds with KCC2 mod | normalized thallium flux at 10 µM | AID 1714 | 3,700 tested, 49% active;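 active means thallium entry rate above the same plate's blocked-transporter control wells by more than 3 SD; inconclusive means the two repeat wells disagree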;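 further: raw slope of fluorescence over initial fluorescence between 10 and 20 s after thallium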
KCC2 secondary2: confirmation of human KCC2 transport modulators; shares compounds with KCC2 mod; HEK293-KCC2, thallium flux FluoZin2 fluorescence; actives lie on both sides; F/F0 rise rate, 10–20 s post-thallium; normalized thallium flux at 10 µM; 3,700 tested, 23% active;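 active means thallium flux slope more than 3 SD above or below the plate's solvent-only control mean, mostly below; inconclusive means the two repeat wells disagreed; inactive means no significant shift from solvent-only controls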
HEK counter1: parental HEK flux effect, counter-screen | shares compounds with KCC2 mod | thallium flux rate (normalised fluorescence) at 10 µM | 3,700 tested, 46% active | HEK293 parental cells, thallium flux FluoZin2, ouabain; baseline-ratio fluorescence slope, 10–20 s after thallium;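 active means thallium flux rate significantly above the same plate's solvent-only control wells, beyond their mean plus 3 SD; inconclusive means the two replicate wells gave conflicting results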
KCC2 retest ouab: KCC2 (human) modulation, ouabain retest; shares compounds with KCC2 mod; HEK293-KCC2, thallium flux FluoZin2 fluorescence; bidirectional: low = inhibitor, high = activator; raw Tl+ flux slope (below DMSO = inhibition, above = activation) at 10 µM; 3,700 tested, 48% active; AID 1717;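 active means thallium flux slope beyond 3 SD from same-plate DMSO control mean in most replicates, usually higher, sometimes lower; inconclusive means repeat tests gave conflicting results; inactive means no significant difference from controls in most replicates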;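 further: slope of initial-normalized fluorescence between seconds 10 and 20 after thallium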
HEK293 Tl flux2: acts in parental HEK cells, second KCC2 counter-screen. 3,700 tested, 33% active. thallium flux slope at 10 µM. shares compounds with KCC2 mod. AID 1718. HEK293 parental, thallium flux FluoZin-2 fluorescence slope;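 active means thallium flux slope above the same plate's solvent-control mean plus 3 SD in both duplicate wells; inconclusive means duplicate wells that disagreed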;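 further: run without ouabain in cells lacking the KCC2 cotransporter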
Of the large screens only hits and unclear results are named; the others gave an inactive call (follow-up assays come after a bar, where shown). The list is not random: actives were taken first. Their share in the collection is about 4.1%.

Cc1ccc(C)c(N2CCN(C(=O)C3CCN(c4nc(C)cc(C)n4)CC3)CC2)c1	none
S=c1nc(-c2csc3c2CCCC3)[nH][nH]1	KCC2 mod 4.2 | KCC2 secondary inactive | KCC2 bumet counter 0.0156 | KCC2 secondary2 inactive | HEK counter1 0.0148 | KCC2 retest ouab 0.0221 | HEK293 Tl flux2 0.0172
O=C1CC(c2ccccc2)=NN1c1nc(-c2ccccc2)cs1	KCC2 mod 9.67 | KCC2 secondary 0.0133 | KCC2 bumet counter 0.0391 | KCC2 secondary2 inactive | HEK counter1 0.013 | KCC2 retest ouab 0.0345 | HEK293 Tl flux2 inconclusive
CCOc1ccc(N2C(=O)C3ON(C)C(c4ccc([N+](=O)[O-])cc4)C3C2=O)cc1 (stereo not given)	none
Cc1ccc(C(=O)NN2C(=O)/C(=C/c3cn(C)c4ccccc34)SC2=S)cc1	KCC2 mod -3.7 (no result: hERG rescue, KCNQ1 act, KCNK9 inh, KCNQ1 inh) | KCC2 secondary 0.0046 | KCC2 bumet counter inactive | KCC2 secondary2 0.026 | HEK counter1 0.0051 | KCC2 retest ouab 0.025 | HEK293 Tl flux2 inactive
Cc1ccc(C)c(COc2coc(CN3CCN(C(=O)c4ccco4)CC3)cc2=O)c1	none (no result: KCC2 mod)
COc1ccccc1Nc1nc(N)nc(-c2oc3ccccc3c2C)n1	none (no result: KCC2 mod)
COc1ccc(NC(=O)CSc2nnc(-c3ccncc3)n2C)cc1	none
CCCCC(=O)Nc1nn(CCC)c2nc3ccccc3cc12	KCC2 mod -3.8 | KCC2 secondary inactive | KCC2 bumet counter inactive | KCC2 secondary2 inactive | HEK counter1 inactive | KCC2 retest ouab inactive | HEK293 Tl flux2 inactive
COC(=O)c1sc(NC(=S)NC(=O)c2ccccc2C)nc1C	hERG rescue 24.7, KCNQ1 act 42, KCC2 mod 91.9 | KCC2 secondary 0.0495 | KCC2 bumet counter 0.15 | KCC2 secondary2 0.0418 | HEK counter1 0.101 | KCC2 retest ouab 0.0875 | HEK293 Tl flux2 0.0329
O=C(NCc1cccs1)c1nc2c(nnn2Cc2ccccc2Cl)c(=O)[nH]1	KCC2 mod -2.72
O=C(/C=C/c1ccc(Br)cc1)NC(=S)NNC(=O)c1ccco1	KCC2 mod 3.92 | KCC2 secondary inactive | KCC2 bumet counter 0.0103 | KCC2 secondary2 inactive | HEK counter1 inconclusive | KCC2 retest ouab inactive | HEK293 Tl flux2 inactive
CC1CCCN(CC(O)CN2CCN(CC(O)CN3CCCC(C)C3)C(C)C2)C1 (stereo not given)	none (no result: hERG rescue, KCNQ1 act, KCC2 mod, KCNK9 inh, KCNQ1 inh)
COc1ccc(S(=O)(=O)N2CCCCC2)cc1NC(=O)Cn1cnc2c1c(=O)n(C)c(=O)n2C	none (no result: hERG rescue, KCNQ1 act, KCC2 mod, KCNK9 inh, KCNQ1 inh)
COc1cc(CC(=O)NCC2CCCCC2)cc(OC)c1OC	none (no result: KCC2 mod)
Cc1ccc(S(=O)(=O)Nc2ccccc2C=Nc2cccc(C)c2C)cc1	none
CCOc1ccc(-n2nc3c(-n4ncc(C#N)c4N)nnc(C)c3c2C)cc1	none (no result: KCNK3 inh, hERG rescue, KCNQ1 act, KCNK9 inh, KCNQ1 inh)
Cc1ccc(CN(c2ccc(C(=O)Nc3ccc4c(c3)OCO4)cc2)S(C)(=O)=O)cc1	KCC2 mod 4.67 | KCC2 secondary inactive | KCC2 bumet counter inconclusive | KCC2 secondary2 inactive | HEK counter1 inactive | KCC2 retest ouab inactive | HEK293 Tl flux2 inactive
Cc1ccc(-c2cc(C(=O)N/N=C/c3ccccc3O)n[nH]2)o1	none (no result: KCC2 mod)
C/C(=N\NC(=O)c1ccc(Br)cc1)c1ccccc1	KCC2 mod 6 | KCC2 secondary inactive | KCC2 bumet counter 0.013 | KCC2 secondary2 inactive | HEK counter1 0.015 | KCC2 retest ouab inconclusive | HEK293 Tl flux2 inactive
Cn1c(C(=O)NCCCN2CCc3ccccc3C2)cc2c(=O)n(C)c3ccccc3c21	none (no result: KCC2 mod) | KCC2 secondary inactive | KCC2 bumet counter inactive | KCC2 secondary2 0.0231 | HEK counter1 inactive | KCC2 retest ouab inconclusive | HEK293 Tl flux2 inactive
CC1(NC(=O)Nc2cccc(Br)c2)CCS(=O)(=O)C1 (stereo not given)	none (no result: hERG rescue, KCNQ1 act, KCC2 mod, KCNK9 inh, KCNQ1 inh)
Cc1ccc(S(=O)(=O)/N=C(/NC(=S)Nc2cccc(C)c2)c2ccccc2)cc1	KCC2 mod 20 | KCC2 secondary inactive | KCC2 bumet counter 0.03 | KCC2 secondary2 0.042 | HEK counter1 0.022 | KCC2 retest ouab 0.035 | HEK293 Tl flux2 0.024
CCCn1nc([N+](=O)[O-])c(C(C#N)c2nc3ccccc3o2)c(Cl)c1=O (stereo not given)	KCC2 mod -6.58, KCNQ1 inh 6 | KCC2 secondary inactive | KCC2 bumet counter inconclusive | KCC2 secondary2 0.022 | HEK counter1 0.00576 | KCC2 retest ouab 0.0119 | HEK293 Tl flux2 inactive
Cc1cccc(NS(=O)(=O)c2ccc(C(=O)NCC(c3ccco3)N3CCCCC3)cc2)c1C (stereo not given)	none (no result: KCC2 mod)
CCn1c(-c2csc3c2CCC(C)C3)n[nH]c1=S (stereo not given)	KCC2 mod 11 | KCC2 secondary inactive | KCC2 bumet counter 0.027 | KCC2 secondary2 inactive | HEK counter1 0.024 | KCC2 retest ouab 0.03 | HEK293 Tl flux2 0.014
c1ccc(-n2cnc3cc(NCc4ccncc4)ccc32)cc1	KCC2 mod -4.37 | KCC2 secondary inactive | KCC2 bumet counter inactive | KCC2 secondary2 0.0249 | HEK counter1 inactive | KCC2 retest ouab inconclusive | HEK293 Tl flux2 inactive
CCOC(=O)CSc1nc2ccccc2c(=O)n1CCCCCC(=O)NCc1ccco1	KCC2 mod -4.07 | KCC2 secondary inactive | KCC2 bumet counter inconclusive | KCC2 secondary2 inactive | HEK counter1 inactive | KCC2 retest ouab inactive | HEK293 Tl flux2 inactive
CCOC(=O)C1=C(C)N=c2s/c(=C\c3cccc(OCC(=O)O)c3)c(=O)n2C1c1ccccc1 (stereo not given)	none (no result: KCC2 mod)
COc1cn(-c2ccccc2)nc1C(=O)Nc1ccc(C)cc1	none (no result: KCC2 mod)
CCc1nnc(NC(=O)CSc2nnc(-c3ccccc3OC)n2-c2ccc(C)cc2)s1	none
COc1cccc(OCc2cc(C(=O)NC(C)c3cnn(C)c3C)no2)c1 (stereo not given)	none (no result: KCC2 mod)

Assay outcomes (PubChem)
